Measurements from ChEMBL document CHEMBL5108018, “Discovery of MDM2-p53 and MDM4-p53 protein-protein interactions small molecule dual inhibitors” (Eur J Med Chem, 2022).
Calls of active or inactive are those of the source. The calls are words filed in the database; no cut-off is given here.

Tests used:
[1] = Antiproliferative activity against human HCT116-p53-null cells assessed as reduction in cell viability at 20 uM incubated for 48 hrs by MTS assay; assay type: functional
Outline: (§1)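 Single-concentration MTS viability with DMSO vehicle control (final ≤0.1%) run in parallel. HEK293T: 3×10^3 cells/well, 15 µM for 96 h. HCT116 p53(-/-): 20 µM for 48 h. Compound added ~24 h after plating; MTS 0.5 mg/mL in fresh medium for 15–30 min, A490. Mean ± SD of three independent experiments, one-way ANOVA with Bonferroni test.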

SJSA-1 [2] = experiment: Induction of cell cycle arrest in human SJSA-1 cells assessed as accumulation of cells at S phase at 10 uM incubated for 96 hrs by RNaseA/PI staining based flow cytometry analysis (reference value: 30.25 %); assay type: functional
SJSA-1 [3] = experiment: Induction of cell death in human SJSA-1 cells assessed as reduction in cell growth at IC50 incubated for 96 hrs by bright field microscopic analysis; assay type: functional, cell-based
Outline: (§2)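 Brightfield microscopy of SJSA-1 cell morphology after 96 h with DMSO vehicle or compound.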

HEK-293T [4] = experiment: Cytotoxicity against HEK293T cells assessed as reduction in cell viability at 15 uM incubated for 96 hrs by MTS assay; assay type: toxicity, cell-based; conditions: human; outline: as §1
SJSA-1 [5] = experiment: Induction of apoptosis in human SJSA-1 cells assessed as early apoptotic cells at 10 uM incubated for 96 hrs by Annexin V-FITC/7-AAD staining based flow cytometric analysis (reference value: 1.9%); assay type: functional
SJSA-1 [6] = experiment: Antiproliferative activity against human SJSA-1 cells harboring wild type p53 overexpressing MDM2/4 assessed as inhibition of cell growth incubated for 96 hrs by MTS assay; assay type: functional, cell-based; conditions: SJSA-1, 96 h
Outline: (§3)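 MTS viability: cells seeded 1×10^4/well (HCT116), 3×10^3/well (SJSA-1, LNCaP), 5×10^3/well (MCF-7), treated ~24 h after plating with DMSO-stock compounds serially diluted in medium (final DMSO ≤0.1%). Ten or more concentrations over 1–100 µM, duplicates, ≥3 independent runs. Exposure 48 h (HCT116), 72 h (MCF-7), 96 h (SJSA-1, LNCaP). MTS 0.5 mg/mL added for 15–30 min, A490. IC50 from four-parameter variable-slope fit.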

LNCaP = experiment: Antiproliferative activity against human LNCaP cells harboring wild type p53 overexpressing MDM2/4 assessed as inhibition of cell growth incubated for 96 hrs by MTS assay; assay type: functional, cell-based; outline: as §3
SJSA-1 [7] = experiment: Induction of cell death in human SJSA-1 cells assessed as loss of cell volume at 1.5 times IC50 incubated for 96 hrs by bright field microscopic analysis; assay type: functional, cell-based; outline: as §2
SJSA-1 [8] = experiment: Induction of cell cycle arrest in human SJSA-1 cells assessed as accumulation of cells at S phase at 15 uM incubated for 96 hrs by RNaseA/PI staining based flow cytometry analysis (reference value: 30.25 %); assay type: functional
SJSA-1 [9] = experiment: Induction of cell cycle arrest in human SJSA-1 cells assessed as accumulation of cells at G0/G1 phase at 10 uM incubated for 96 hrs by RNaseA/PI staining based flow cytometry analysis (reference value: 50.93 %); assay type: functional
SJSA-1 [10] = experiment: Induction of apoptosis in human SJSA-1 cells assessed as early apoptotic cells at 15 uM incubated for 96 hrs by Annexin V-FITC/7-AAD staining based flow cytometric analysis (reference value: 1.9%); assay type: functional
SJSA-1 [11] = experiment: Induction of apoptosis in human SJSA-1 cells assessed as viable cells at 10 uM incubated for 96 hrs by Annexin V-FITC/7-AAD staining based flow cytometric analysis (reference value: 94.3%); assay type: functional; conditions: read-out: Activity
HCT-116 = experiment: Antiproliferative activity against human HCT-116 cells harboring wild type p53 overexpressing MDM2 assessed as inhibition of cell growth incubated for 48 hrs by MTS assay; assay type: functional, cell-based; conditions: HCT-116, 48 h; outline: as §3
SJSA-1 [12] = experiment: Induction of cell cycle arrest in human SJSA-1 cells assessed as accumulation of cells at G0/G1 phase at 15 uM incubated for 96 hrs by RNaseA/PI staining based flow cytometry analysis (reference value: 50.93 %); assay type: functional
SJSA-1 [13] = experiment: Induction of apoptosis in human SJSA-1 cells assessed as late apoptotic cells at 15 uM incubated for 96 hrs by Annexin V-FITC/7-AAD staining based flow cytometric analysis (reference value: 3.7%); assay type: functional
MCF7 = experiment: Antiproliferative activity against human MCF7 cells harboring wild type p53 overexpressing MDM2/4 assessed as inhibition of cell growth incubated for 72 hrs by MTS assay; assay type: functional, cell-based; conditions: MCF7, 72 h; outline: as §3
SJSA-1 [14] = experiment: Induction of cell cycle arrest in human SJSA-1 cells assessed as accumulation of cells at G2/M phase at 10 uM incubated for 96 hrs by RNaseA/PI staining based flow cytometry analysis (reference value: 18.82 %); assay type: functional
SJSA-1 [15] = experiment: Induction of cell cycle arrest in human SJSA-1 cells assessed as accumulation of cells at G2/M phase at 15 uM incubated for 96 hrs by RNaseA/PI staining based flow cytometry analysis (reference value: 18.82 %); assay type: functional
SJSA-1 [16] = experiment: Induction of apoptosis in human SJSA-1 cells assessed as late apoptotic cells at 10 uM incubated for 96 hrs by Annexin V-FITC/7-AAD staining based flow cytometric analysis (reference value: 3.7%); assay type: functional
SJSA-1 [17] = experiment: Induction of apoptosis in human SJSA-1 cells assessed as viable cells at 15 uM incubated for 96 hrs by Annexin V-FITC/7-AAD staining based flow cytometric analysis (reference value: 94.3%); assay type: functional; conditions: read-out: Activity
SJSA-1 [18] = experiment: Induction of cell cycle arrest in human SJSA-1 cells assessed as accumulation of cells at G0/G1 phase at 22.5 uM incubated for 96 hrs by RNaseA/PI staining based flow cytometry analysis (reference value: 57.09 %); assay type: functional
SJSA-1 [19] = experiment: Induction of cell cycle arrest in human SJSA-1 cells assessed as accumulation of cells at S phase at 22.5 uM incubated for 96 hrs by RNaseA/PI staining based flow cytometry analysis (reference value: 25.88 %); assay type: functional
SJSA-1 [20] = experiment: Induction of cell cycle arrest in human SJSA-1 cells assessed as accumulation of cells at G2/M phase at 15 uM incubated for 96 hrs by RNaseA/PI staining based flow cytometry analysis (reference value: 17.24 %); assay type: functional
SJSA-1 [21] = experiment: Induction of cell death in human SJSA-1 cells assessed as reduction in cell growth at 1.5 times IC50 incubated for 96 hrs by bright field microscopic analysis; assay type: functional, cell-based; outline: as §2
SJSA-1 [22] = experiment: Induction of apoptosis in human SJSA-1 cells assessed as early apoptotic cells at 22.5 uM incubated for 96 hrs by Annexin V-FITC/7-AAD staining based flow cytometric analysis (reference value: 0.3%); assay type: functional
SJSA-1 [23] = experiment: Induction of apoptosis in human SJSA-1 cells assessed as viable cells at 15 uM incubated for 96 hrs by Annexin V-FITC/7-AAD staining based flow cytometric analysis (reference value: 99.2%); assay type: functional; conditions: read-out: Activity
SJSA-1 [24] = experiment: Induction of cell cycle arrest in human SJSA-1 cells assessed as accumulation of cells at G0/G1 phase at 15 uM incubated for 96 hrs by RNaseA/PI staining based flow cytometry analysis (reference value: 57.09 %); assay type: functional
SJSA-1 [25] = experiment: Induction of cell cycle arrest in human SJSA-1 cells assessed as accumulation of cells at S phase at 15 uM incubated for 96 hrs by RNaseA/PI staining based flow cytometry analysis (reference value: 25.88 %); assay type: functional
SJSA-1 [26] = experiment: Induction of apoptosis in human SJSA-1 cells assessed as viable cells at 22.5 uM incubated for 96 hrs by Annexin V-FITC/7-AAD staining based flow cytometric analysis (reference value: 99.2%); assay type: functional; conditions: read-out: Activity
SJSA-1 [27] = experiment: Induction of cell cycle arrest in human SJSA-1 cells assessed as accumulation of cells at G2/M phase at 22.5 uM incubated for 96 hrs by RNaseA/PI staining based flow cytometry analysis (reference value: 17.24 %); assay type: functional
HEK-293T [28] = experiment: Cytotoxicity against HEK293T cells assessed as reduction in cell viability at 15 uM incubated for 96 hrs by MTS assay relative to control; assay type: toxicity, cell-based; conditions: human; outline: as §1
SJSA-1 [29] = experiment: Induction of apoptosis in human SJSA-1 cells assessed as late apoptotic cells at 22.5 uM incubated for 96 hrs by Annexin V-FITC/7-AAD staining based flow cytometric analysis (reference value: 0.6%); assay type: functional

Structure (SMILES): O=C(Nc1cccc(-n2ccc(-c3ccccc3)n2)c1)C1=NN(c2ccc(Cl)cc2)C2(C(=O)Nc3cc(Cl)ccc32)C1c1cccc(O)c1 (stereo not drawn)
- Activity [1]: 52%
- Activity (SJSA-1 [2]): 16.17%
- Activity (SJSA-1 [3]): Active
- Activity (HEK-293T [4]): Non-Toxic
- Activity (SJSA-1 [5]): 4.1%
- IC50 (SJSA-1 [6]): 10.7 µM
- IC50 (LNCaP): 11.4 µM
- Activity (SJSA-1 [7]): Active
- Activity (SJSA-1 [8]): 4.27%
- Activity (SJSA-1 [9]): 74.89%
- Activity (SJSA-1 [10]): 14.4%
- viability at 10 µM (SJSA-1 [11]): 90.5%
- IC50 (HCT-116): 18.8 µM
- Activity (SJSA-1 [12]): 91.82%
- Activity (SJSA-1 [13]): 19.1%
- IC50 (MCF7): 9.7 µM
- Activity (SJSA-1 [14]): 8.94%
- Activity (SJSA-1 [15]): 3.91%
- Activity (SJSA-1 [16]): 5.2%
- viability at 15 µM (SJSA-1 [17]): 65.3%

Structure (SMILES): CCOC(=O)C1=NN(c2ccccc2)C2(C(=O)Nc3cc(Cl)ccc32)C1c1cccc(F)c1 (stereo not drawn)
- IC50 (HCT-116): 29.9 µM

Structure (SMILES): CC(C)(C)N1N=C(C(=O)O)C(c2cccc(Cl)c2F)C12C(=O)Nc1cc(Cl)ccc12 (stereo not drawn)
- IC50 (HCT-116): > 100 µM

Structure (SMILES): O=C(NCCc1ccc(O)cc1)C1=NN(c2ccc(Cl)cc2)C2(C(=O)Nc3cc(Cl)ccc32)C1c1cccc(O)c1 (stereo not drawn)
- IC50 (HCT-116): 27 µM

Structure (SMILES): CCOC(=O)C1=NN(C(C)(C)C)C2(C(=O)Nc3cc(Cl)ccc32)C1c1ccc(Cl)cc1 (stereo not drawn)
- IC50 (HCT-116): 30.2 µM

Structure (SMILES): CCOC(=O)C1=NN(C(C)(C)C)C2(C(=O)Nc3cc(Cl)ccc32)C1c1cccc(Cl)c1F (stereo not drawn)
- IC50 (HCT-116): 32.1 µM

Structure (SMILES): O=C(NCC1(O)CCC1)C1=NN(c2ccc(Cl)cc2)C2(C(=O)Nc3cc(Cl)ccc32)C1c1cccc(O)c1 (stereo not drawn)
- IC50 (HCT-116): 37.2 µM

Structure (SMILES): O=C(NCCO)C1=NN(c2ccc(Cl)cc2)C2(C(=O)Nc3cc(Cl)ccc32)C1c1cccc(O)c1 (stereo not drawn)
- IC50 (HCT-116): > 50 µM

Structure (SMILES): CCOC(=O)C1=NN(c2ccc(Cl)cc2)C2(C(=O)Nc3cc(Cl)ccc32)C1c1cccc(Cl)c1F (stereo not drawn)
- Activity (SJSA-1 [18]): 82.19%
- Activity [1]: 13%
- IC50 (SJSA-1 [6]): 15.6 µM
- Activity (SJSA-1 [19]): 11.13%
- Activity (SJSA-1 [20]): 11.01%
- IC50 (LNCaP): 10.7 µM
- Activity (SJSA-1 [21]): Active
- Activity (SJSA-1 [22]): 2.9%
- viability at 15 µM (SJSA-1 [23]): 98.6%
- Activity (SJSA-1 [24]): 67.51%
- IC50 (HCT-116): 18 µM
- Activity (SJSA-1 [25]): 21.48%
- IC50 (MCF7): 15.6 µM
- viability at 22.5 µM (SJSA-1 [26]): 92.7%
- Activity (SJSA-1 [27]): 6.67%
- Activity (HEK-293T [28]): 24%
- Activity (SJSA-1 [29]): 4.3%

Structure (SMILES): CCOC(=O)C1=NN(C(C)(C)C)C2(C(=O)Nc3cc(Cl)ccc32)C1c1ccc(F)cc1 (stereo not drawn)
- IC50 (HCT-116): 49.9 µM

Structure (SMILES): CCOC(=O)C1=NN(C2CCCCC2)C2(C(=O)Nc3cc(Cl)ccc32)C1c1cccc(Cl)c1 (stereo not drawn)
- IC50 (HCT-116): 25.5 µM

Structure (SMILES): CC(C)(C)N1N=C(C(=O)Nc2ccc(O)cc2)C(c2cccc(Cl)c2F)C12C(=O)Nc1cc(Cl)ccc12 (stereo not drawn)
- IC50 (HCT-116): 34.2 µM

Structure (SMILES): O=C(O)C1=NN(C2CCCCC2)C2(C(=O)Nc3cc(Cl)ccc32)C1c1cccc(Cl)c1F (stereo not drawn)
- IC50 (HCT-116): > 100 µM
